# What was measured:
# [1] = Antiproliferative activity against human HeLa cells after 72 hrs by XTT assay; format: functional, cell-based
# Summary of the method: (§1)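 Cells plated at 1500–2000 per well by doubling time, treated after 24 h with a concentration series in six triplicate wells, and incubated 72 h without a medium change. XTT reagent was then added for 4 h at 37 °C and absorbance read at 490 nm. IC50 is the concentration halving absorbance versus untreated cells. Experiments run in triplicate.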
# [2] = Antiproliferative activity against human MCF7 cells after 72 hrs by XTT assay; format: functional, cell-based; details: MCF7, 72 h; summary of the method: as §1
Structure (SMILES),IC50 [1],IC50 [2]
c1ccc(Cc2nnc(-c3c[nH]c4c3Cc3ccccc3-4)o2)cc1,> 10 µM,> 10 µM
Clc1cccc(-c2nnc(-c3c[nH]c4c3Cc3ccccc3-4)o2)c1,> 10 µM,> 10 µM
COc1cc(-c2nnc(-c3c[nH]c4c3Cc3ccccc3-4)o2)cc(OC)c1OC,> 10 µM,> 10 µM
Clc1ccc(-c2nnc(-c3c[nH]c4c3Cc3ccccc3-4)o2)cc1Cl,> 10 µM,> 10 µM
c1ccc(-c2nnc(-c3nn(-c4ccccc4)c4c3Cc3ccccc3-4)o2)cc1,> 10 µM,7.59 µM
Cc1[nH]c2c(c1-c1nnc(-c3ccccc3)o1)Cc1cc(Cl)ccc1-2,4.5 µM,> 10 µM
Cn1nc(-c2nnc(-c3ccccc3)o2)c2c1-c1ccccc1C2,> 10 µM,> 10 µM
Cc1ccc2c(c1)Cc1c-2[nH]c(C)c1-c1nnc(-c2ccccc2)o1,5.3 µM,> 10 µM
Clc1ccc(-c2nnc(-c3c[nH]c4c3Cc3ccccc3-4)o2)cc1,> 10 µM,> 10 µM
Cc1[nH]c2c(c1-c1nnc(-c3ccccc3)o1)Cc1cc(Br)ccc1-2,0.51 µM,4.26 µM
CC(C)(C)c1ccc(-c2nnc(-c3c[nH]c4c3Cc3ccccc3-4)o2)cc1,3.4 µM,9.5 µM
c1ccc2c(c1)Cc1c(-c3nnc(C4CCCCC4)o3)c[nH]c1-2,> 10 µM,> 10 µM
Clc1ccc(Cc2nnc(-c3c[nH]c4c3Cc3ccccc3-4)o2)cc1,> 10 µM,> 10 µM
COc1ccc2c(c1)-c1[nH]c(C)c(-c3nnc(-c4ccccc4)o3)c1C2,> 10 µM,> 10 µM
Cc1[nH]c2c(c1-c1nnc(-c3ccccc3)o1)Cc1cc(C3CC3)ccc1-2,1.58 µM,2.31 µM
Cc1ccc(Cc2nnc(-c3c[nH]c4c3Cc3ccccc3-4)o2)cc1,> 10 µM,4.25 µM
